# Assay outcomes from PubChem.
# TAAR1 antagonist – antagonists of human TAAR1; Q96RJ0; CHO RD-HGA16 TAAR1, Fluo-8 calcium fluorescence, antagonist; inhibition, % at 3 µM; 1.5% of 360,000 active; AID 624466;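 active means inhibition above a per-plate cutoff, the mean inhibition of test compounds on that plate plus 3 SD, cut at about 49% in these data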;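 further: 0% = DMSO plus EC80 beta-PEA response and 100% = DMSO alone without agonist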
#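 Assay system: CHO-derived RD-HGA16 cells stably expressing human TAAR1 plus Gα16. Timing: 140 s kinetic read after compound, 140 s after agonist. Technique: kinetic Fluo-8 calcium fluorescence measurement. Measure: % inhibition of agonist calcium response.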
# OX1R antag-1 – blocks the human orexin 1 receptor; O43613; inhibition, % at 5 µM; CHO/OX1R cells, Fluo-8 calcium fluorescence, orexin A; 0.43% of 330,000 active;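 active means inhibition above its plate's threshold, mean inhibition of all tested compounds on the plate plus 3 SD, cut at about 37% in these data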;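 further: 0% = orexin A challenge wells and 100% = SB-334867-A antagonist wells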
# TAAR1 ag – agonists of human TAAR1 | AID 624467 | activation, % at 3 µM | 0.99% of 360,000 active | CHO RD-HGA16 TAAR1, Fluo-8 calcium fluorescence; vehicle wells 0%, saturating PEA agonist 100%;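 active means activation above the mean activation of all test compounds in the run plus 3 SD, cut at about 38% in these data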
#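 Test system: RD-HGA16 (CHO) cells co-expressing Gα16 and hTAAR1 | Doses: Single dose, 3 µM | Schedule: 17-24 h seeding, 75 min 37 °C dye, 30 min RT | Evaluation: % activation from peak over basal fluorescence ratio, DMSO-to-PEA scaled | Technique: Kinetic Fluo-8 calcium fluorescence | Benchmarks: Low control DMSO, high control PEA (EC100)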
# OX1R antag-2 – antagonists of human orexin 1 receptor (OX1R). inhibition, % at 6.6 µM. OX1R-expressing cells, FRET antagonist read-out. O43613. AID 485270. 1.8% of 330,000 active; in the data active means inhibition mostly above about 38%, no sharp cut-off; inactive means mostly below about 40%;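 further: 0% = agonist challenge alone and 100% = reference antagonist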
# CHO parental Ca – counter-screen: ATP calcium response change in parental CHO cells; parental CHO-K1, ATP-induced calcium, Fluo-8 fluorescence; inhibition, % at 5.6 µM; 0.63% of 330,000 active; AID 463079;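 active means inhibition above that plate's mean sample inhibition plus 3 SD, cut at about 26% in these data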;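 further: 0% = ATP-challenged DMSO wells and 100% = DMSO wells without ATP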
#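 Material: parental CHO cells / Compound: single nominal dose of 5.6 µM per compound / Signal: Fluo-8 fluorescence / Replicates: singlicate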
# GPR7 antag – antagonists of human GPR7 (neuropeptides B/W receptor 1) | P48145 | inhibition, % at 4.4 µM | GPR7-expressing cells, fluorescence antagonist assay | AID 1861 | 1.1% of 290,000 active; in the data active means inhibition above about 16%, passing the limit was not always enough;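 further: cells stimulated with the agonist NPW; 0% = agonist with vehicle and 100% = vehicle without agonist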
# Target sequence (P48145 whole entry, looked up): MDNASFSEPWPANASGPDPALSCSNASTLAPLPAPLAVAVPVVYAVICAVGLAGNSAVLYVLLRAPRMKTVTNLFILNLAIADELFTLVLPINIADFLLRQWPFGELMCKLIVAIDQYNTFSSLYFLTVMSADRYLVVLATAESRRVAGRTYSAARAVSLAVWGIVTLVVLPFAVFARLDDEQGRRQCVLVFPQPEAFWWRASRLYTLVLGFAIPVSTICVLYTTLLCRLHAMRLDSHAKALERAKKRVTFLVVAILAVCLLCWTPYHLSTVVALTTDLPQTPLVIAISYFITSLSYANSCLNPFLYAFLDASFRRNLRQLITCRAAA
# nonsel antag count – counter-screen for TAAR1 antagonists: nonselective antagonists; shares compounds with TAAR1 antagonist; counterscreen cell line, calcium fluorescence, antagonist mode; inhibition, % at 3 µM; 77% of 2,400 active; AID 651780; in the data active means inhibition above about 22%;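 further: CHO-Ga16 host cells stimulated with ATP at an EC80 level; 0% = agonist EC80 plus vehicle and 100% = vehicle without agonist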
# TAAR1 antag conf – confirmation of human TAAR1 antagonists. 40% of 2,400 active. AID 651785. inhibition, % at 3 µM. TAAR1-expressing cells, fluorescence antagonist read-out. shares compounds with TAAR1 antagonist; in the data active means inhibition above about 49%;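 further: CHO-Ga16 host cells challenged with agonist PEA near its EC80; 0% = agonist at EC80 plus vehicle and 100% = vehicle with no agonist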
# Ga16 ag counter – nonselective Ga16 agonist in TAAR1 antagonist counter-screen | 18% of 2,400 active | activation, % at 3 µM | Ga16-expressing cells, calcium fluorescence, agonist counterscreen | AID 651953 | shares compounds with TAAR1 antagonist; in the data active means activation above about 12%;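 further: 0% = vehicle wells and 100% = saturating stimulus response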
# TAAR1 ag counter – activates human TAAR1 in antagonist counter-screen | shares compounds with TAAR1 antagonist | hTAAR1 cell line, fluorescence activation, agonist mode | activation, % at 3 µM | 2% of 2,400 active; in the data active means activation above about 37%;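 further: CHO cells stably expressing TAAR1 with calcium dye readout; 0% = DMSO vehicle and 100% = full agonist response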
# * hit, by the source's call; · = no result given. Compounds with a hit are over-represented: about 4.6% of the library has one in this group of screens.
SMILES,TAAR1 antagonist,OX1R antag-1,TAAR1 ag,OX1R antag-2,CHO parental Ca,GPR7 antag,nonsel antag count,TAAR1 antag conf,Ga16 ag counter,TAAR1 ag counter
COC(=O)c1cccc(C#CC(NP(=O)(c2ccccc2)c2ccccc2)c2ccccc2)c1 (configuration not stated),72*,-28,16,19,-14,·,28*,36,2,2
O=C(Nc1ccccc1)C1=C[C@@H](c2coc3ccccc3c2=O)C[C@@H](OCc2ccc(CO)cc2)O1,51*,-24,8,27,-26,-12,20,25,2,-1
CCOc1ccc2ncc(S(=O)(=O)c3ccc(C)cc3)c(N3CCC4(CC3)OCCO4)c2c1,63*,-13,8,28,-12,-15,20,46,4,0
O=C(Nc1cccc(Cl)c1)N(Cc1nc2ccccc2c(=O)[nH]1)Cc1cccs1,51*,-34,10,15,-13,-3,30*,44,10,12
O=C(N[C@H](C(=O)N1CCC[C@H]1C(=O)NCc1ccccc1)c1ccccc1)c1ccc(Cl)cc1Cl,5,·,0,·,·,·,·,·,·,·
O=C(Nc1nc(-c2ccc3ccccc3c2)cs1)C1CCN(S(=O)(=O)c2cccs2)CC1,104*,-15,0,15,-11,8,15,3,3,4
COc1ccc(CC(=O)Nc2cccc(-c3nnc(-c4ccccc4)o3)c2)cc1OC,71*,·,29,·,·,-17,57*,73*,18*,17
O=C(c1ccco1)N1CCN(C(=O)N2CCCC2)CC1,-22,4,1,3,9,11,·,·,·,·
CC(=O)Nc1ccc(S(=O)(=O)n2cnc3ccccc32)cc1,-9,-4,2,21,3,0,·,·,·,·
CN(C(=O)c1cnc(N2CCN(c3ncccn3)CC2)c2ccccc12)c1ccc(Cl)cc1,51*,-34,14,6,-20,-9,15,39,8,13
COc1ccccc1CNC(=O)c1cccc(S(=O)(=O)N2CCN(C)CC2)c1,-8,-45,1,10,4,-13,·,·,·,·
COc1ccc(CCNC2=C(Cl)C(=O)N(CCc3ccccc3)C2=O)cc1OC,74*,-26,13,23,-14,-8,38*,46,8,4
COc1ncccc1-c1cc2nc(NCCNC(C)=O)n(C)c(=O)c2s1,3,·,3,·,·,·,·,·,·,·
COc1cc([N+](=O)[O-])ccc1NC(=O)Nc1ccc2c(c1)OCCO2,10,-17,10,13,8,-1,·,·,·,·
COc1ccc(C(=O)NNC(=O)c2cc3cc(OC)ccc3oc2=O)cc1,-31,-11,9,31,1,-8,·,·,·,·
COc1ccccc1CCn1cnc(-c2cccc(F)c2)c1CC(C)C,51*,·,19,·,·,·,35*,67*,16*,55*
CCOC(=O)C1CSCCS(=O)(=O)N1Cc1cccc(Cl)c1 (configuration not stated),1,·,-1,·,·,·,·,·,·,·
Cc1ccccc1OCC(=O)OC(C)C(=O)NC1CCCC1 (configuration not stated),-9,-14,9,2,-10,·,·,·,·,·
